The target in assay [1] is T1, Glucose-dependent insulinotropic receptor (Homo sapiens, UniProt Q8TDV5).
T1 sequence (Q8TDV5 whole entry): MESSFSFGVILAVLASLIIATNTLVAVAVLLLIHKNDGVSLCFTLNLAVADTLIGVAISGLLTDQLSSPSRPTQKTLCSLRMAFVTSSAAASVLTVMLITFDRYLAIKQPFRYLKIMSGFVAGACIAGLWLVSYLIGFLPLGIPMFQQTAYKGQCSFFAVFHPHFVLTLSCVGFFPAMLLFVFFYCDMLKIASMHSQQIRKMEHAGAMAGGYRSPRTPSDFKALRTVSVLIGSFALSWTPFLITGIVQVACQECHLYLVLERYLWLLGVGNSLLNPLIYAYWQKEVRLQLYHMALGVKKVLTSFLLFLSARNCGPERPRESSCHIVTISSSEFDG
The experiment in a line: Agonist activity at human GPR119 by melanophore assay. It counts as functional. The gist of the method:
(§1)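 Agonist EC50 measured in melanophores transfected with the human or rat GPR119 receptor sequence. Values are means of multiple determinations (n).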

For assay [2], the target named is T2, Glucose-dependent insulinotropic receptor (Homo sapiens) (UniProt Q8TDV5).
T2 sequence (whole entry): T1 sequence (Q8TDV5 whole entry)
The experiment in a line: Agonist activity at human GPR119 by melanophore assay relative to AR231453. Type of assay: functional. The gist of the method:
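Melanophores transfected with human GPR119. Apparent Emax is the curve height normalized to the positive control AR231453, which is defined as a full agonist (100% efficacy).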

Assay [3] has as its target T3, Glucose-dependent insulinotropic receptor (Rattus norvegicus, UniProt Q7TQN8).
T3 sequence (Q7TQN8 whole entry): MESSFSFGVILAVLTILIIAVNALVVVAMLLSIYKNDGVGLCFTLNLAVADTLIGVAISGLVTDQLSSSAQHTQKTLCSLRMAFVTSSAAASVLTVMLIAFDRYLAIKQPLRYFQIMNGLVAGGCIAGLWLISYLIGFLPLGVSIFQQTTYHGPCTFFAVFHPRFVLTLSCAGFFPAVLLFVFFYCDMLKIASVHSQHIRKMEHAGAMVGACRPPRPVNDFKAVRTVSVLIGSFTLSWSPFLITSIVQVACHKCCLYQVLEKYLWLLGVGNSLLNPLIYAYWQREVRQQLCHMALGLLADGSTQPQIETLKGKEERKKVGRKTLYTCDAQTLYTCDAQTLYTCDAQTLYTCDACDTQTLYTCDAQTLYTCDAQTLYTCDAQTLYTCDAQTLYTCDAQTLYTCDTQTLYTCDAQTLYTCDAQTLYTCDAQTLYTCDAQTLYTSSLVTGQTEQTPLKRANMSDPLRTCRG
Description: Agonist activity at rat GPR119 by melanophore assay. Type of assay: functional. The gist of the method:
as §1

Assay [4] addresses T4, Glucose-dependent insulinotropic receptor (Rattus norvegicus) (UniProt Q7TQN8).
T4 sequence (whole entry): T3 sequence (Q7TQN8 whole entry)
Description: Selectivity ratio of EC50 for rat GPR119 to EC50 for human GPR119.

Turning to `CC(C)c1noc(C2CCN(c3ncnc(Nc4ccc(S(C)(=O)=O)cc4)c3[N+](=O)[O-])CC2)n1`, it took 0.0051 µM to reach a half-maximal effect in assay [1] (EC50).

On to `CC(C)(C)OC(=O)N1CCC(Oc2ncnc3c2nnn3-c2ccc(S(C)(=O)=O)cc2)CC1`, for which the Emax (as a rule, the greatest response seen or fitted, relative to the assay's reference) in assay [2] was 103%. Besides, the EC50 – broadly, the concentration needed to bring the measured effect to its halfway point – came out at 0.042 µM in assay [3] and 0.0074 µM in assay [1]. Further, in assay [4], the Ratio EC50 is 5.7.

`CC(C)COC(=O)N1CCC(Oc2ncnc3c2cnn3-c2ccc(S(C)(=O)=O)cc2)CC1`: in assay [2], the Emax worked out at 99%. The compound also returned an EC50 in assay [1] of 0.0042 µM.

Turning to `CC(C)(C)COC(=O)N1CCC(Oc2ncnc3c2cnn3-c2ccc(S(C)(=O)=O)cc2)CC1`, the maximum response (Emax) in assay [2] is 105%. For the same compound, the EC50 amounted to 0.065 µM in assay [3] and 0.0081 µM in assay [1]. In addition, in assay [4], the Ratio EC50 was 8.

Compound `CC(C)(C)OC(=O)N1CCC(Oc2ncnc3c2[nH]c(=O)n3-c2ccc(S(C)(=O)=O)cc2F)CC1` yielded an Emax in assay [2] of 64%. Besides, in assay [1], the EC50 came out at 0.0006 µM.

Take `CC(C)(C)OC(=O)N1CCC(S(=O)(=O)c2ncnc3c2cnn3-c2ccc(S(C)(=O)=O)cc2)CC1`: the EC50 in assay [3] and in assay [1] was > 10 µM each time.

The compound `CCOC(=O)N1CCC(Oc2ncnc3c2cnn3-c2ccc(S(C)(=O)=O)cc2)CC1` came in with an Emax in assay [2] of 91%. Further, the EC50 was 0.053 µM in assay [3] and 0.0038 µM in assay [1]. The Ratio EC50 in assay [4] amounted to 13.9.

Consider `CC(C)(C)OC(=O)N1CCC(Oc2ncnc3c2cnn3-c2ccc(S(C)(=O)=O)cc2)CC1`, for which the Emax in assay [2] turned out to be 96%. Further, the half-maximal effective concentration (EC50) in assay [3] worked out at 0.0098 µM; in assay [1] it was 0.0011 µM. In addition, the Ratio EC50 in assay [4] amounted to 8.9.

`Cc1nc(OC2CCN(C(=O)OC(C)(C)C)CC2)c2c(C)nn(-c3ccc(S(C)(=O)=O)cc3)c2n1` yielded an Emax in assay [2] of 90%. Further, the EC50 in assay [1] was determined as 0.116 µM.

Turning to `CC(C)(C)OC(=O)N1CCC(Cc2ncnc3c2cnn3-c2ccc(S(C)(=O)=O)cc2)CC1`, in assay [2], the Emax came out at 91%. Further, the EC50 stood at 0.12 µM in assay [3] and 0.0073 µM in assay [1]. For the same compound, in assay [4], the Ratio EC50 amounted to 16.4.

`CC(C)(C)OC(=O)N1CCC(Oc2ncnc3c(-c4ccc(S(C)(=O)=O)cc4)noc23)CC1` gave an Emax in assay [2] of 100%. In addition, the EC50 was 0.017 µM in assay [3] and 0.0007 µM in assay [1]. Besides, in assay [4], the Ratio EC50 was 24.3.

In assay [2], `CC(C)(C)OC(=O)N1CCC(Oc2ncnc3c2ncn3-c2ccc(S(C)(=O)=O)cc2)CC1` came in with an Emax of 95%. Further, a half-maximal effect in assay [1] (EC50) was put at 0.0334 µM.

`CC(C)c1noc(C2CCN(c3ncnc4c3cnn4-c3ccc(S(C)(=O)=O)cc3)CC2)n1` displayed a 50% effective concentration (EC50) in assay [1] of 0.042 µM.

`CC(C)(C)OC(=O)N1CCC(Sc2ncnc3c2cnn3-c2ccc(S(C)(=O)=O)cc2F)CC1` came in with an Emax in assay [2] of 98%. In addition, the EC50 in assay [3] came out at 0.0073 µM; in assay [1], 0.0005 µM. The Ratio EC50 in assay [4] was 14.6.

Take `CC(C)(C)OC(=O)N1CCC(Sc2ncnc3c2cnn3-c2ccc(S(C)(=O)=O)cc2)CC1`: the Emax in assay [2] turned out to be 104%. The concentration giving a half-maximal response (EC50) amounted to 0.0155 µM in assay [3] and 0.0056 µM in assay [1]. Further, the Ratio EC50 in assay [4] worked out at 3.

In assay [2], `CCN(CC1CCN(C(=O)OC(C)(C)C)CC1)c1ncnc2c1cnn2-c1ccc(S(C)(=O)=O)cc1` came in with an Emax of 67%. Further, in assay [1], the midpoint of the response, the EC50, lay at 0.0063 µM.

`CC(C)OC(=O)N1CCC(Oc2ncnc3c(-c4ccc(S(C)(=O)=O)cc4)noc23)CC1` showed an Emax in assay [2] of 65%. Besides, the values for the EC50 in assay [3] and in assay [1] were 0.04 µM and 0.014 µM, respectively. Also, the Ratio EC50 in assay [4] was 3.

Take `CC(C)(C)OC(=O)N1CCC([S+]([O-])c2ncnc3c2cnn3-c2ccc(S(C)(=O)=O)cc2)CC1` (stereo not drawn): the EC50 in assay [3] is > 10 µM; in assay [1], 2.4 µM.

The compound `CC(C)(C)OC(=O)N1CCC(Cc2ncnc3c2cnn3-c2ccc(S(C)(=O)=O)cc2F)CC1` returned an Emax in assay [2] of 72%. Also, the EC50 was determined as 0.088 µM in assay [3] and 0.0034 µM in assay [1]. Further, the Ratio EC50 in assay [4] is 25.9.

For the compound `CC(C)(C)OC(=O)N1CCC(Oc2ncnc3c2cnn3-c2ccc(S(C)(=O)=O)cc2F)CC1`, the maximal response (Emax) in assay [2] worked out at 79%. In addition, the EC50 came out at 0.0196 µM in assay [3] and 0.0009 µM in assay [1]. Moreover, the Ratio EC50 in assay [4] came out at 21.8.

The compound `Cc1nn(-c2ccc(S(C)(=O)=O)cc2)c2ncnc(OC3CCN(C(=O)OC(C)(C)C)CC3)c12` came in with an Emax in assay [2] of 103%. Moreover, the EC50 stood at 0.042 µM in assay [3] and 0.015 µM in assay [1]. In assay [4], the Ratio EC50 was found to be 3.

The compound `CC(C)OC(=O)N1CCC(Oc2ncnc3c2cnn3-c2ccc(S(C)(=O)=O)cc2)CC1` registered an Emax in assay [2] of 83%. In assay [1], the midpoint of the response, the EC50, lay at 0.0035 µM.

Turning to `CN(C)CCOC(=O)N1CCC(Oc2ncnc3c2cnn3-c2ccc(S(C)(=O)=O)cc2)CC1`, the EC50 in assay [1] was > 10 µM.

In turn, `CN(CC1CCN(C(=O)OC(C)(C)C)CC1)c1ncnc2c1cnn2-c1ccc(S(C)(=O)=O)cc1` displayed an Emax in assay [2] of 89%. The same compound had an EC50 in assay [1] of 0.0116 µM.

In assay [2], `CCN(CC1CCN(C(=O)OC(C)C)CC1)c1ncnc2c1cnn2-c1ccc(S(C)(=O)=O)cc1F` returned an Emax of 82%. Moreover, the figures for the EC50 in assay [3] and in assay [1] were 0.264 µM and 0.0034 µM, respectively. The Ratio EC50 in assay [4] stood at 77.6.

For the compound `CCCCOC(=O)N1CCC(Oc2ncnc3c2cnn3-c2ccc(S(C)(=O)=O)cc2)CC1`, the Emax in assay [2] was 79%. In assay [1], this compound showed an EC50 of 0.0075 µM.

In assay [1], `CC(C)c1noc(C2CCN(c3ncnc(Nc4ccc(S(C)(=O)=O)cc4F)c3[N+](=O)[O-])CC2)n1` came in with a 50% effective concentration (EC50) of 0.00065 µM.

As for `CS(=O)(=O)c1ccc(-n2ncc3c(OC4CCN(C(=O)OC5CCCC5)CC4)ncnc32)cc1`, the Emax in assay [2] was 80%. The results for the EC50 in assay [3] and in assay [1] were 0.021 µM and 0.0146 µM, respectively. The Ratio EC50 in assay [4] amounted to 1.4.

Compound `CC(C)(C)OC(=O)N1CCC(Nc2ncnc3c2cnn3-c2ccc(S(C)(=O)=O)cc2)CC1` had an Emax in assay [2] of 101%. In addition, the results for the EC50 in assay [3] and in assay [1] were > 10 µM and 0.25 µM, respectively. Moreover, in assay [4], the Ratio EC50 was > 40.

In the case of `CS(=O)(=O)c1ccc(-n2ncc3c(OC4CCN(C(=O)OC5CCOC5)CC4)ncnc32)cc1` (stereo not drawn), the Emax in assay [2] turned out to be 71%. The concentration giving a half-maximal response (EC50) in assay [1] was found to be 0.435 µM.

For `CC(C)(C)OC(=O)N1CCC(CNc2ncnc3c2cnn3-c2ccc(S(C)(=O)=O)cc2)CC1`, the Emax in assay [2] was determined as 87%. For the same compound, it took 0.265 µM to reach a half-maximal effect in assay [1] (EC50).

For the origin of these results see ChEMBL document CHEMBL1773020, “Discovery of fused bicyclic agonists of the orphan G-protein coupled receptor GPR119 with in vivo activity in rodent models of glucose control” (Bioorg Med Chem Lett, 2011).
